Screening data deposited in PubChem by several laboratories.
HCT116 PTEN-null: PTEN-deleted cell growth suppression; HCT116 PTEN-null viability, CellTiter-Glo, 60 h; stronger effect = lower value; 140,000 tested, 1.2% active; viability, % at 10 µM;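 active = viability at or below a set limit, 4 SD under the median of all tested compounds, cut at about 3.7% in these data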;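 also: PTEN knockout HCT116 line with beta catenin targeted HCT116 as companion control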
Dynein cargo inh: blocks dynein driven cargo transport along microtubules. 3617.4 mouse cells, GR-EGFP nuclear translocation imaging; test concentration mostly 20 µM; stimulated with dexamethasone, 1 µM; stronger effect = lower value. z-score, hits read low. 220,000 tested, 0.47% active;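 active = plate z-score of nuclear minus cytoplasmic receptor signal below a set negative limit, without overly bright fluorescence or cell loss, cut at about -3.5 in these data, passing the limit was not always enough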;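 also: z-score of nuclear minus cytoplasmic ring GR-EGFP intensity difference per well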
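Buffer or medium: tetracycline-free induction medium containing charcoal-stripped FBS / Reagent: dexamethasone agonist, 1.0 µM final, for 30 min / Technique: automated 10x imaging of fixed Hoechst-stained cells / Times: induction 48 h, compound 1 h, agonist 30 min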
HCT116 bCat-KO: beta-catenin-lacking colon tumor cell growth suppression. HCT116 beta-catenin knockout viability, CellTiter-Glo, 60 h; stronger effect = lower value. viability, % at 10 µM. 140,000 tested, 1.5% active. AID 818;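 active = viability at or under a set limit, the compound median less 4 SD, cut at about 6% in these data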
Autophagy HCS: autophagy modulation, high-content screen; MEF GFP-LC3 puncta imaging; test concentration mostly 10 µM; 190,000 tested, 0.98% active; calls only at 10 µM (by protocol);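 active = percentage of spot-positive cells more than 3 SD above its plate mean, without a fluorescence outlier flag or 80% toxicity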
L major viab: reduces viability of Leishmania major promastigotes; resazurin fluorescence viability; inhibition, % at 10 µM; 200,000 tested, 9% active; in the data active = inhibition above about 50%;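 also: promastigotes grown with compound for 44 hours at 28 °C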
Numbers stand for hits. Most compounds without a hit are left out; they make up all but 9.2% or so of the library.

For OC(COCCOc1ccc(Br)cc1)CN1CCCCC1 (centres undefined) the results were HCT116 PTEN-null inactive, Dynein cargo inh inactive, HCT116 bCat-KO inactive, Autophagy HCS inactive and L major viab 71.
CC(C)NC(=S)N1CCN(S(=O)(=O)c2cccc(C(F)(F)F)c2)CC1 was read as HCT116 PTEN-null inactive, Dynein cargo inh inactive, HCT116 bCat-KO inactive, Autophagy HCS inactive and L major viab 95.2.
Cc1ccccc1NC(=O)COC(=O)CNC(=O)c1sc2ccccc2c1Cl was read as HCT116 PTEN-null inactive, Dynein cargo inh inactive, HCT116 bCat-KO inactive, Autophagy HCS inactive and L major viab 87.
`CCCC(=O)NC(c1cccs1)c1cc([N+](=O)[O-])c2cccnc2c1O` (centres undefined) gave HCT116 PTEN-null inactive, Dynein cargo inh inactive, HCT116 bCat-KO 5.5, Autophagy HCS inactive and L major viab inactive.
For CCOP(=O)(OCC)/C(C#N)=C(\O)c1ccc(OC)cc1 the results were Dynein cargo inh inactive.
CCC(CC)c1nnc(NC(=O)C2CCCO2)s1 (centres undefined) was read as Dynein cargo inh inactive, Autophagy HCS inactive and L major viab inactive.
Screening CCCCn1c2c(c(=O)n(C)c1=O)C(CC(=O)OCC(=O)Nc1cccc(C(F)(F)F)c1)C(=O)N2 (centres undefined) returned HCT116 PTEN-null inactive, Dynein cargo inh inactive, HCT116 bCat-KO inactive, Autophagy HCS inactive and L major viab inactive.
`COc1ccc(CN2C(=O)N(c3ccccc3)C(=O)C2CC(=O)Nc2ccccc2)cc1OC` (centres undefined) gave Dynein cargo inh inactive, Autophagy HCS inactive and L major viab inactive.
CCOc1ccccc1CNC(=O)CCCc1cn(C)c2ccccc12 was read as HCT116 PTEN-null inactive, Dynein cargo inh inactive, HCT116 bCat-KO inactive, Autophagy HCS active and L major viab inactive.
O=S(=O)(Nc1cccc(-c2nc3cccnc3s2)c1)c1cccs1 was read as Dynein cargo inh inactive.
`CN(C)S(=O)(=O)c1ccc(NC=O)cc1` gave Dynein cargo inh inactive, Autophagy HCS inactive and L major viab inactive.
For CCCCC(=O)NC(=S)Nc1cccc(NC(=O)c2ccccc2)c1 the results were Dynein cargo inh inactive, Autophagy HCS inactive and L major viab 98.4.
Screening Cc1ccc(OC(C)C(=O)N=Nc2c(O)[nH]c3ccc([N+](=O)[O-])cc23)cc1 (centres undefined) returned Dynein cargo inh inactive, Autophagy HCS inactive and L major viab inactive.
Screening COc1cc(OC)cc(C(=O)N2CCN(Cc3ccccc3Br)CC2)c1 returned Dynein cargo inh inactive, Autophagy HCS inactive and L major viab inactive.
For COc1c(Cl)cc(Cl)cc1CNc1ccc(S(N)(=O)=O)cc1 the results were Dynein cargo inh inactive, Autophagy HCS inactive and L major viab inactive.
For COc1ccc(NC(=O)COC(=O)c2c3c(nc4ccccc24)CCCC3)cc1 the results were Dynein cargo inh inactive, HCT116 bCat-KO inactive, Autophagy HCS inactive and L major viab 94.2.
`O=[N+]([O-])c1ccc(Nc2c3ccccc3nc3ccccc23)cc1` gave Dynein cargo inh inactive, Autophagy HCS active and L major viab 57.
`CCN1CCN(C(=S)Nc2cccc(C(F)(F)F)c2)CC1` gave HCT116 PTEN-null inactive, Dynein cargo inh inactive, HCT116 bCat-KO inactive, Autophagy HCS inactive and L major viab 60.
COc1ccccc1NC(=S)N1CCN(Cc2ccccc2)CC1 was read as HCT116 PTEN-null inactive, Dynein cargo inh inactive, HCT116 bCat-KO inactive, Autophagy HCS inactive and L major viab 83.
`CCc1cc(SC#N)cc(CC)c1NC(=O)CCl` gave HCT116 PTEN-null 1.6, Dynein cargo inh inactive, HCT116 bCat-KO 1.9, Autophagy HCS inactive and L major viab inactive.
`O=C(COC(=O)c1ccc(-c2ccccc2)cc1)Nc1ccccc1-c1ccccc1` gave HCT116 PTEN-null inactive, Dynein cargo inh inactive, HCT116 bCat-KO inactive, Autophagy HCS inactive and L major viab inactive.
For O=C(NCCO)C1CCN(C(=O)c2ccc(-c3ccccc3)cc2)CC1 the results were Dynein cargo inh inactive, Autophagy HCS inactive and L major viab inactive.
For O=C(O)CNCC1COc2ccccc2O1 (centres undefined) the results were HCT116 PTEN-null inactive, Dynein cargo inh inactive, HCT116 bCat-KO inactive, Autophagy HCS inactive and L major viab inactive.
`O=[N+]([O-])c1ccccc1S(=O)(=O)NC1CCCC1` gave Dynein cargo inh inactive, Autophagy HCS inactive and L major viab inactive.
For Cc1cc(C(C)(C)C)ccc1OCCOCCN1CCCC1 the results were HCT116 PTEN-null inactive, Dynein cargo inh inactive, HCT116 bCat-KO inactive, Autophagy HCS inactive and L major viab 96.
`COc1cc(S(=O)(=O)N(Cc2ccccc2)CC2CCCO2)ccc1-n1cnnn1` (centres undefined) gave Dynein cargo inh inactive, Autophagy HCS inactive and L major viab inactive.
`CCCOc1ccc(NC(=O)OC2CCN(C)CC2)cc1` gave HCT116 PTEN-null inactive, Dynein cargo inh inactive, HCT116 bCat-KO inactive, Autophagy HCS inactive and L major viab inactive.
CC(C)(C)Nc1nc(Cl)nc(NC(C)(C)C)n1 was read as HCT116 PTEN-null inactive, Dynein cargo inh inactive, HCT116 bCat-KO inactive, Autophagy HCS inactive and L major viab inactive.
Screening COc1cc(Cl)cc(C2NC(=S)NC(c3ccccc3)=C2C(C)=O)c1OCC(=O)O (centres undefined) returned Dynein cargo inh inactive, Autophagy HCS inactive and L major viab inactive.
Screening O=C(Nc1ccccc1)N1CCSCC1 returned HCT116 PTEN-null inactive, Dynein cargo inh inactive, HCT116 bCat-KO inactive, Autophagy HCS inactive and L major viab inactive.
Screening COc1ccc(NC(=O)NCCCN2CCN(c3cc(C)ccc3C)CC2)cc1 returned HCT116 PTEN-null 1.4, Dynein cargo inh inactive, HCT116 bCat-KO 1.4, Autophagy HCS inactive and L major viab inactive.
`CSc1ccc(CNC(C)(C)CO)cc1` gave Dynein cargo inh inactive, Autophagy HCS inactive and L major viab inactive.
For Cc1cc(N/N=C/c2ccc(Cl)cc2Cl)nc(NCc2ccccc2)n1 the results were HCT116 PTEN-null inactive, Dynein cargo inh inactive, HCT116 bCat-KO inactive, Autophagy HCS inactive and L major viab 62.
`O=C(CSCc1ccco1)Nc1cc(C(F)(F)F)ccc1N1CCOCC1` gave HCT116 PTEN-null inactive, Dynein cargo inh inactive, HCT116 bCat-KO inactive, Autophagy HCS active and L major viab inactive.
O=C(Nc1ccc2c(c1)CCC2)c1cc(S(=O)(=O)Nc2ccc(F)cc2)c(Cl)cc1Cl was read as HCT116 PTEN-null inactive, Dynein cargo inh inactive, HCT116 bCat-KO inactive, Autophagy HCS inactive and L major viab 60.
